In ChEMBL document CHEMBL1122280, “Analogues of hycanthone and lucanthone as antitumor agents” (1983):

How the values were obtained:
P388 [1] = assay: In vivo antitumor activity against P-388 lymphocytic leukemia in mice treated with a dose of 12.5 mg/kg; assay type: functional, Mus musculus
Summary of the method: (§1)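 Mice bearing P-388 leukemia were dosed once daily for 5 days, or once daily for 9 days for the two reference parent drugs. Activity is expressed as a T/C value.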

P388 [2] = assay: In vivo antitumor activity against P-388 lymphocytic leukemia in mice treated with a dose of 50 mg/kg; assay type: functional, Mus musculus; summary of the method: as §1
P388 [3] = assay: In vivo antitumor activity against P-388 lymphocytic leukemia in mice treated with a dose of 25 mg/kg; assay type: functional, Mus musculus; summary of the method: as §1
P388 [4] = assay: In vivo antitumor activity against P-388 lymphocytic leukemia in mice treated with a dose of 200 mg/kg for 5 days
P388 [5] = assay: In vivo antitumor activity against P-388 lymphocytic leukemia in mice treated with a dose of 50 mg/kg for 2 days; assay type: functional, Mus musculus; details: in the assay text read “for 5 days” for “for 2 days”
P388 [6] = assay: In vivo antitumor activity against P-388 lymphocytic leukemia in mice treated with a dose of 25 mg/kg for 2 days; assay type: functional, Mus musculus; details: in the assay text read “for 5 days” for “for 2 days”
P388 [7] = assay: In vivo antitumor activity against P-388 lymphocytic leukemia in mice treated with a dose of 100 mg/kg for 2 days; assay type: functional, Mus musculus; details: in the assay text read “for 5 days” for “for 2 days”
P388 [8] = assay: In vivo antitumor activity against P-388 lymphocytic leukemia in mice treated with a dose of 18.75 mg/kg for 2 days; assay type: functional, Mus musculus
Summary of the method: (§2)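 P-388 leukemia-bearing mice received the drug on only 2 days, day 1 and day 4 after inoculation. Activity is expressed as a T/C value.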

P388 [9] = assay: In vivo antitumor activity against P-388 lymphocytic leukemia in mice treated with a dose of 75 mg/kg for 2 days; assay type: functional, Mus musculus; summary of the method: as §2
P388 [10] = assay: In vivo antitumor activity against P-388 lymphocytic leukemia in mice treated with a dose of 37.5 mg/kg for 2 days; assay type: functional, Mus musculus; summary of the method: as §2
P388 [11] = assay: In vivo antitumor activity against P-388 lymphocytic leukemia in mice treated with a dose of 9.88 mg/kg for 2 days; assay type: functional, Mus musculus; summary of the method: as §2
P388 [12] = assay: In vivo antitumor activity against P-388 lymphocytic leukemia in mice treated with a dose of 100 mg/kg; assay type: functional, Mus musculus; summary of the method: as §1
P388 [13] = assay: In vivo antitumor activity against P-388 lymphocytic leukemia in mice treated with a dose of 200 mg/kg; assay type: functional, Mus musculus; summary of the method: as §1
P388 [14] = assay: In vivo antitumor activity against P-388 lymphocytic leukemia in mice treated with a dose of 60 mg/kg; assay type: functional, Mus musculus; summary of the method: as §1

CCN(CC)CCNc1ccc(C)c2oc3ccc(O)cc3c(=O)c12
T/C (P388 [1]): 106 | T/C (P388 [2]): 117 | T/C (P388 [3]): 106

CN(C)CCNc1ccc(CO)c2sc3ccc(O)cc3c(=O)c12
T/C (P388 [4]): 222 | T/C (P388 [5]): 175 | T/C (P388 [6]): 160 | T/C (P388 [7]): 194

CCN(CC)CCNc1ccc(CO)c2sc3ccc(O)cc3c(=O)c12
T/C (P388 [8]): 207 | T/C (P388 [9]): 207 | T/C (P388 [10]): 179 | T/C (P388 [11]): 163

Cc1ccc(NCCN(C)C)c2c(=O)c3cc(O)ccc3oc12
T/C (P388 [1]): 99 | T/C (P388 [2]): 108 | T/C (P388 [3]): 106

CCN(CC)CCNc1ccc(CO)c2oc3ccc(O)cc3c(=O)c12
T/C (P388 [12]): 214 | T/C (P388 [13]): 163 | T/C (P388 [2]): 181

CN(C)CCNc1ccc(CO)c2sc3ccccc3c(=O)c12
T/C (P388 [12]): 150 | T/C (P388 [2]): 114 | T/C (P388 [3]): 94

CN(C)CCNc1ccc(CO)c2oc3ccc(O)cc3c(=O)c12
T/C (P388 [13]): 128 | T/C (P388 [2]): 170

CCN(CC)CCNc1ccc(CO)c2sc3ccccc3c(=O)c12 [HYCANTHONE]
T/C (P388 [14]): 165

CCN(CC)CCNc1ccc(C)c2sc3ccccc3c(=O)c12 [LUCANTHONE]
T/C (P388 [12]): 158
